From ChEMBL document CHEMBL1124913, “Aqua[1-(2,6-dichloro-4-hydroxyphenyl)-2- phenylethylenediamine](sulfato)platinum-(II) complexes with variable substituents in the 2-phenyl ring. 1. Synthesis and antitumor and estrogenic properties” (J Med Chem, 1990)
Values joined by “and” are separate entries in the source; they are usually repeats but may differ in a detail not shown here. Equal values may be shown once.

How the values were obtained:
[1] = test system: P388; assay: In vivo for antitumor effect on P388 Leukemia of the CDF1 mouse at dose 20 uM/kg administered intraperitoneally; type: functional, organism-based
Method in brief: (§1)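 P388 leukemia was passaged in female DBA/2 mice. Female CDF1 mice (18–22 g) received 1×10^6 cells ip in PBS on day 0. Groups of six (ten for solvent control) were dosed ip with aqueous solutions on days 1, 5 and 9. Median survival time = X + Y/2, with X and Y the first days reaching N/2 and N/2 + 1 deaths. %T/C = treated/control median survival ×100.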

[2] = test system: P388; assay: In vivo for antitumor effect on P388 Leukemia of the CDF1 and median survival time of the animals in days was reported at a concentration of 20 uM/Kg; type: functional, organism-based; details: Mus musculus; method in brief: as §1
[3] = test system: P388; assay: In vivo for antitumor effect on P388 Leukemia of the CDF1, and median survival time of the animals in days was reported at a concentration of 40 uM/Kg; type: functional, organism-based; details: Mus musculus; method in brief: as §1
[4] = test system: P388; assay: In vivo for antitumor effect on P388 Leukemia of the CDF1 mouse at dose 10 uM/kg administered intraperitoneally; type: functional, organism-based; method in brief: as §1
[5] = test system: P388; assay: In vivo for antitumor effect on P388 Leukemia of the CDF1 and median survival time of the animals in days was reported at a concentration of 10 uM/Kg; type: functional, organism-based; details: Mus musculus; method in brief: as §1
[6] = test system: P388; assay: In vivo antitumor effect on P388 Leukemia in CDF1 mice, median survival time in days at 10 uM/kg; type: functional, organism-based; details: Mus musculus; method in brief: as §1
[7] = target: T1, Estrogen receptor (Mus musculus) (UniProt O08537+P19785); assay: Administered subcutaneously on three consecutive days at a dose of 1000 uM /Kg.; type: functional
Method in brief: (§2)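 Immature female NMRI mice, 19 days old, in groups of six. Compounds were dissolved in water and given as 0.1 mL sc on days 1, 2 and 3; controls got vehicle and standards got estrone 0.4 μg. Animals were killed 24 h after the last dose. Uteri were fixed in Bouin solution, dried at 100 °C for 18 h and weighed. E = [uterine dry weight (mg)/body weight (g)]100, and estrogenic effect = (E_T − E_V)/(E_S − E_V)100.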

[8] = test system: P388; assay: In vivo for antitumor effect on P388 Leukemia of the CDF1 mouse at dose 40 uM/kg administered intraperitoneally; type: functional, organism-based; method in brief: as §1
[9] = target: T1, Estrogen receptor (Mus musculus); assay: (§3) Administered subcutaneously on three consecutive days at a dose of 10 uM /Kg.; type: functional; method in brief: as §2
[10] = test system: P388; assay: In vivo for antitumor effect on P388 Leukemia of the CDF1 and median survival time of the animals in days was reported at a concentration of 40 uM/Kg; type: functional, organism-based; details: Mus musculus; method in brief: as §1
[11] = test system: Mus musculus; assay: Ratio of median survival time of tested group to that of control group of animals was reported at a concentration of 10 uM/Kg; type: functional, organism-based; method in brief: as §1
[12] = target: T1, Estrogen receptor (Mus musculus); assay: Administered subcutaneously on three consecutive days at a dose of 1000 uM /Kg; type: functional; method in brief: as §2
[13] = target: T1, Estrogen receptor (Mus musculus); assay: (§4) Administered subcutaneously on three consecutive days at a dose of 100 uM /Kg.; type: functional; method in brief: as §2
[14] = test system: Mus musculus; assay: Ratio of median survival time of tested group to that of control group of animals was reported at a concentration of 20 uM/Kg; type: functional, organism-based; method in brief: as §1
[15] = test system: Mus musculus; assay: Ratio of median survival time of tested group to that of control group of animals was reported at a concentration of 40 uM/Kg; type: functional, organism-based; method in brief: as §1
[16] = target: T1, Estrogen receptor (Mus musculus); assay: as §4; type: functional; method in brief: as §2; remark: listed apart in the source
[17] = target: T1, Estrogen receptor (Mus musculus); assay: as §3; type: functional; method in brief: as §2; remark: listed apart in the source
[18] = target: T1, Estrogen receptor (Mus musculus); assay: Estrogenic effect on subcutaneous 10 uM/kg dose for 3 days; type: functional; method in brief: as §2
[19] = test system: P388; assay: In vivo antitumor effect on P388 Leukemia in CDF1 mice, median survival time in days at 20 umol/kg; type: functional, organism-based; details: Mus musculus; method in brief: as §1
[20] = target: T1, Estrogen receptor (Mus musculus); assay: Estrogenic effect on subcutaneous 1000 umol/kg dose for 3 days; type: functional; method in brief: as §2
[21] = target: T1, Estrogen receptor (Mus musculus); assay: Estrogenic effect on subcutaneous 100 uM/kg dose for 3 days; type: functional; method in brief: as §2
[22] = test system: Mus musculus; assay: Ratio of median survival time of tested group to control group at 5 umol/kg; type: functional, organism-based; method in brief: as §1
[23] = test system: P388; assay: In vivo antitumor effect on P388 Leukemia in CDF1 mice at 5 umol/kg intraperitoneal dose; type: functional, organism-based; details: Mus musculus; method in brief: as §1
[24] = test system: P388; assay: In vivo antitumor effect on P388 Leukemia in CDF1 mice, median survival time in days at 5 umol/kg; type: functional, organism-based; details: Mus musculus; method in brief: as §1

| Estrogenic effect [7] | Estrogenic effect [9] | Estrogenic effect [12] [%] | Estrogenic effect [13] [%] | Estrogenic effect [16] | Estrogenic effect [17] | Substance | T-C [1] | MST [2] | MST [3] | T-C [4] | MST [5] | MST [6] | T-C [8] | MST [10] | T/C [11] | T/C [14] | T/C [15] | other results |
| --- | --- | --- | --- | --- | --- | --- | --- | --- | --- | --- | --- | --- | --- | --- | --- | --- | --- | --- |
| 19 and 32 | 0% | 0 | 0 |  |  | Aqua[erythro-1-(-3-hydroxyhenyl)-2-(2,6-dichloro-4-hydroxyphenyl) ethylenediamine](sulfato) platinum (II)(erythro-4-Ptso4) | -1.7 g and -1.9 g | 14.5 and 13.5 | 8 | -0.9 g and -1.5 g | 14 | 13 | -4.6 g and -2.6 g | 15.5 | 156% and 163% | 161% and 169% |  |  |
| 20 and 52 | 1% and 0% |  |  | 11 and 13 | 9 and 11 | Aqua [threo-1-(-2-fluoro-4-hydroxyhenyl)-2-(2,6-dichloro-4-hydroxyphenyl) ethylenediamine](sulfato) platinum (II) | -2.2 g and -1.2 g | 15 and 14 |  |  | 14 and 12 |  | -3.8 g and -2.4 g | 15.5 and 14 | 155% and 133% | 166% and 155% | 172% and 155% |  |
| 86 and 91 | 39% | 117 | 141 | 21 and 22 | 9 and 11 | Aqua[threo-1-(-2-chloro-4-hydroxyhenyl)-2-(2,6-dichloro-4-hydroxyphenyl) ethylenediamine](sulfato) platinum (II)(threo-9-Ptso4) | -1.8 g and -1.2 g | 13 | 14.5 | -1.8 g and -2.4 g | 11.5 | 14 | -2.9 g and -1.9 g | 14 |  | 155% and 144% | 161% and 155% | Estrogenic effect [18]: 10%; MST [19]: 14; Estrogenic effect [20]: 35%; Estrogenic effect [21]: 14% |
|  |  |  |  |  |  | CISPLATIN |  |  |  |  |  |  |  |  |  |  |  | T/C [22]: 238%; T-C [23]: -3.8 g; MST [24]: 19 |
